These results are taken from ChEMBL document CHEMBL4184121, “Semisynthesis, cytotoxicity, antimalarial evaluation and structure-activity relationship of two series of triterpene derivatives” (Bioorg Med Chem Lett, 2018).

Data set [1] concerns Plasmodium falciparum. Kind of data set: Antiplasmodial activity against chloroquine-resistant Plasmodium falciparum W2 infected in human erythrocytes. The format is functional, organism-based. Put shortly:
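P. falciparum W2 grown in fresh human O+ erythrocytes at 2% hematocrit in complete medium, 37 °C. Compounds tested over a 100–3.12 µM dilution series. IC50 estimated from the dose-response curve relative to drug-free control wells (100% parasite viability). Artemisinin run in parallel as control. Triplicates, at least three independent cultures (n = 3).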

Data set [2] can be described thus: Selectivity index, ratio of CC50 for human HepG2 cells to IC50 for chloroquine-resistant Plasmodium falciparum W2. The format is toxicity. The note with it: read-out: Ratio CC50/IC50. In a few lines:
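SI = HepG2 CC50 / W2 IC50. CC50 came from HepG2 growth inhibition over a 400–1.56 µM dilution series, read at 24, 48 and 72 h. IC50 came from the W2 erythrocyte assay (100–3.12 µM range). Triplicates, at least three independent cultures.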

Data set [3] in a line: Cytotoxicity against human HepG2 cells after 72 hrs by MTT assay. The data set is classed as cell-based. Put shortly: (§1)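 VERO (ATCC CCL-81) and HepG2 (ATCC HB-8065) cells were exposed for 24, 48 or 72 h to an […] dilution series from 400 to 1.56 μM. CC50 was taken from the concentration–response curve. Triplicates, with at least three independent cultures (n = 3).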
Background: Tetrazolium dyes change colour on reduction, which living cells bring about.

Data set [4] in a line: Cytotoxicity against African green monkey Vero cells after 72 hrs by MTT assay. The data set is classed as cell-based. The note with it: chlorocebus sabaeus. Put shortly:
as §1

Data set [5] concerns Plasmodium falciparum. Kind of data set: Antiplasmodial activity against Plasmodium falciparum assessed as combination index in presence of artemisinin. The data set is classed as functional. Put shortly: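 Chloroquine-resistant P. falciparum W2 was grown in fresh human O+ erythrocytes at 2% hematocrit in complete medium at 37 °C. Artemisinin was co-tested with the triterpene using the one-point Chou–Talalay method, at a minimum of one combination ratio. CI is the sum of the two FICs: ≤1 synergy, 1–2 additivity, >2 antagonism. Triplicates, n = 3 independent cultures.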

In data set [6] the test system is Plasmodium falciparum. Kind of data set: Antiplasmodial activity against synchronous culture of chloroquine-resistant Plasmodium falciparum W2 ring stage parasite infected in human erythrocytes assessed as reduction in parasitaemia at 100 uM after 24 to 72 hrs by Wright's eosin methylene blue staining based microscopic analysis. The format is functional, organism-based. In a few lines:
(§2)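 Stage-specificity test on W2 parasites in human erythrocytes, started at 2% parasitaemia. Parasites cultured at 2% hematocrit in complete medium at 37 °C.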

Data set [7] has as its system Plasmodium falciparum. Briefly: Antiplasmodial activity against synchronous culture of chloroquine-resistant Plasmodium falciparum W2 ring stage parasite infected in human erythrocytes assessed as delayed appearance of trophozoites at 100 uM after 24 to 72 hrs by Wright's eosin methylene blue staining based microscopic analysis. The format is functional, organism-based. In a few lines:
as §2

Data set [8] deals with Plasmodium falciparum. Kind of data set: Antiplasmodial activity against synchronous culture of chloroquine-resistant Plasmodium falciparum W2 ring stage parasite infected in human erythrocytes assessed as accumulation of ring forms at 100 uM after 24 to 72 hrs by Wright's eosin methylene blue staining based microscopic analysis. The data set is classed as functional, organism-based. In a few lines:
as §2

Data set [9] relates to Plasmodium falciparum. Kind of data set: Antiplasmodial activity against Plasmodium falciparum assessed as potentiation of artemisinin-induced antimalarial activity by measuring dose reduction index relative to artemisinin alone. The data set is classed as functional.
In data set [10] the test system is Plasmodium falciparum. Briefly: Antiplasmodial activity against chloroquine-sensitive Plasmodium falciparum 3D7. The data set is classed as functional, organism-based.
Data set [11] is described as follows: Resistance index, ratio of IC50 for chloroquine-resistant Plasmodium falciparum W2 infected in human erythrocytes to IC50 for chloroquine-sensitive Plasmodium falciparum 3D7. The data set is classed as functional.
The target of data set [12] is T1, Subtilisin Carlsberg (Bacillus licheniformis, UniProt P00780).
T1 sequence (P00780 whole entry): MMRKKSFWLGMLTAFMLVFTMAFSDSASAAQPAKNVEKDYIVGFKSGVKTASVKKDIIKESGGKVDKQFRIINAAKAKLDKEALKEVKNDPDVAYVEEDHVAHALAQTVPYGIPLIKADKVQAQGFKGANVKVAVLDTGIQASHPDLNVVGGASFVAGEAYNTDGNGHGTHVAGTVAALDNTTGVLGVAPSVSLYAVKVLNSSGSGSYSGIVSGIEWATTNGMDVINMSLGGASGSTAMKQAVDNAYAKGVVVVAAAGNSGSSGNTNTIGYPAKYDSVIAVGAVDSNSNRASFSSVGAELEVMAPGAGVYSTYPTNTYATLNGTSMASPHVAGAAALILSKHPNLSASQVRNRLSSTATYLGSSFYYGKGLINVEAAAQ
Kind of data set: Inhibition of Bacillus licheniformis subtilisin A by green-fluorescent BODIPY FL dye based fluorescence assay. In a few lines: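 Purified B. licheniformis subtilisin A tested with a commercial fluorescent peptidase/protease kit, following the kit protocol. Test compound ranged from 5 to 0.01 mM. Fluorescence plotted against log inhibitor concentration.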

The test system of data set [13] is Plasmodium falciparum. Briefly: Antiplasmodial activity against synchronous culture of chloroquine-resistant Plasmodium falciparum W2 ring stage parasite infected in human erythrocytes assessed as parasite cell death at 100 uM up to 72 hrs by Wright's eosin methylene blue staining based microscopic analysis. The format is functional, organism-based. In a few lines: as §2

Activity calls are given as the source filed them. The calls are words filed in the database; no cut-off is given here.

A word on the IC50: it is the concentration that gives 50% inhibition. A word on the CC50: it is the concentration at which the toxic effect on the cells reaches its halfway point. `C[C@H]1[C@H](C)CC[C@]2(C(=O)n3ccnc3)CC[C@]3(C)C(=CC[C@@H]4[C@@]5(C)CCC(=O)C(C)(C)[C@@H]5CC[C@]43C)[C@H]12` came in with an IC50 in data set [1] of 9.07 µM. The selectivity ratio in [2] is greater than 44.1. The CC50 at 72 h in [3] and in data set [4] was greater than 400 µM in each case.
`C=C(C)[C@@H]1CC[C@]2(C(=O)n3ccnc3)CC[C@]3(C)[C@H](CC[C@@H]4[C@@]5(C)CC[C@H](OC(=O)CCC)C(C)(C)[C@@H]5CC[C@]43C)[C@@H]12` returned a 50% inhibitory concentration (IC50) in data set [1] of 57.6 µM. Besides, the selectivity ratio in data set [2] is greater than 6.94. In addition, the 50% cytotoxic concentration (CC50) at 72 h in [3] and in data set [4] was greater than 400 µM throughout.
Regarding `C=C(C)[C@@H]1CC[C@]2(C(=O)O)CC[C@]3(C)[C@H](CC[C@@H]4[C@@]5(C)CCC(=O)C(C)(C)[C@@H]5CC[C@]43C)[C@@H]12` [BETUNOLIC ACID], the midpoint of inhibition in data set [1], the IC50, lay at 7.87 µM. Also, the selectivity ratio in data set [2] amounted to 19.1. The CC50 at 72 h is 150 µM in data set [3] and greater than 400 µM in [4].
In turn, `C=C(C)[C@@H]1CC[C@]2(C(=O)n3ccnc3)CC[C@]3(C)[C@H](CC[C@@H]4[C@@]5(C)CCC(=O)C(C)(C)[C@@H]5CC[C@]43C)[C@@H]12` gave an IC50 in data set [1] of 5.2 µM. Besides, in [2], the selectivity ratio is greater than 76.8. Further, the CC50 at 72 h in data set [3] and in data set [4] was greater than 400 µM throughout.
Consider `C=C(C)[C@@H]1CC[C@]2(C(=O)O)CC[C@]3(C)[C@H](CC[C@@H]4[C@@]5(C)CC[C@H](OC(=O)CCC)C(C)(C)[C@@H]5CC[C@]43C)[C@@H]12`, for which the CI in data set [5] stood at 1.34. The IC50 amounted to 3.4 µM in data set [1], 5 µM in data set [10] and 93 µM in [12]. For the same compound, the selectivity ratio in [2] is greater than 117. Also, the result in data set [6], in [7], in [8] and in [13] was Active. The CC50 at 72 h in [3] and in data set [4] was greater than 400 µM in each case. In addition, in data set [9], the Activity_index amounted to 4. In addition, the “Ratio IC50” value in data set [11] was 0.68.
In data set [1], `CC(=O)O[C@H]1CC[C@]2(C)[C@H]3CC=C4[C@@H]5[C@@H](C)[C@H](C)CC[C@]5(C(=O)n5ccnc5)CC[C@@]4(C)[C@]3(C)CC[C@H]2C1(C)C` came in with a half-inhibitory concentration (IC50) of 50.6 µM. Also, in data set [2], the selectivity ratio is greater than 7.9. Further, the CC50 at 72 h in data set [3] and in [4] was greater than 400 µM in each case.
In data set [1], `CC(C)C(=O)O[C@H]1CC[C@]2(C)[C@H]3CC=C4[C@@H]5[C@@H](C)[C@H](C)CC[C@]5(C(=O)n5ccnc5)CC[C@@]4(C)[C@]3(C)CC[C@H]2C1(C)C` yielded an IC50 of 13.6 µM. Besides, in data set [2], the selectivity ratio was greater than 29.4. Moreover, the CC50 at 72 h in data set [3] and in data set [4] was greater than 400 µM each time.
As for `CCCC(=O)O[C@H]1CC[C@]2(C)[C@H]3CC=C4[C@@H]5[C@@H](C)[C@H](C)CC[C@]5(C(=O)O)CC[C@@]4(C)[C@]3(C)CC[C@H]2C1(C)C`, in data set [5], the CI was determined as 1.05. Moreover, the IC50 in data set [1] turned out to be 13.3 µM. In addition, the selectivity ratio in data set [2] is greater than 30. In addition, the CC50 at 72 h in data set [3] and in [4] was greater than 400 µM throughout. In data set [9], the Activity_index was found to be 7.
Compound `CCCC(=O)O[C@H]1CC[C@]2(C)[C@H]3CC=C4[C@@H]5[C@@H](C)[C@H](C)CC[C@]5(C(=O)n5ccnc5)CC[C@@]4(C)[C@]3(C)CC[C@H]2C1(C)C` yielded an IC50 in data set [1] of 10.4 µM. For the same compound, the selectivity ratio in data set [2] is greater than 38.5. Also, the CC50 at 72 h in [3] and in [4] was greater than 400 µM in each case.
On to `C=C(C)[C@@H]1CC[C@]2(C(=O)O)CC[C@]3(C)[C@H](CC[C@@H]4[C@@]5(C)CC[C@H](OC(=O)C(C)C)C(C)(C)[C@@H]5CC[C@]43C)[C@@H]12`, for which the IC50 in data set [1] was determined as 12.1 µM. The selectivity ratio in [2] is greater than 33. The CC50 at 72 h in data set [3] and in data set [4] was greater than 400 µM throughout.
In turn, `CC(=O)O[C@H]1CC[C@]2(C)[C@H]3CC=C4[C@@H]5[C@@H](C)[C@H](C)CC[C@]5(C(=O)O)CC[C@@]4(C)[C@]3(C)CC[C@H]2C1(C)C` [O-ACETYLURSOLIC ACID] gave a concentration for half-maximal inhibition (IC50) in [1] of 9.08 µM. Moreover, the selectivity ratio in data set [2] is greater than 44. Besides, the CC50 at 72 h in data set [3] and in [4] was greater than 400 µM each time.
Consider `C=C(C)[C@@H]1CC[C@]2(C(=O)n3ccnc3)CC[C@]3(C)[C@H](CC[C@@H]4[C@@]5(C)CC[C@H](OC(=O)C(C)C)C(C)(C)[C@@H]5CC[C@]43C)[C@@H]12`, for which the midpoint of inhibition in data set [1], the IC50, lay at 29.6 µM. In addition, in data set [2], the selectivity ratio was greater than 13.5. For the same compound, the CC50 at 72 h in data set [3] and in data set [4] was greater than 400 µM in each case.
`C=C(C)[C@@H]1CC[C@]2(C(=O)O)CC[C@]3(C)[C@H](CC[C@@H]4[C@@]5(C)CC[C@H](O)C(C)(C)[C@@H]5CC[C@]43C)[C@@H]12` [BETULINIC ACID]: the half-inhibitory concentration (IC50) in data set [1] came to 12.8 µM. In addition, in data set [2], the selectivity ratio was greater than 31.4. Besides, the cytotoxic concentration (CC50) at 72 h in data set [3] and in data set [4] was greater than 400 µM each time.
In the case of `C=C(C)[C@@H]1CC[C@]2(C(=O)O)CC[C@]3(C)[C@H](CC[C@@H]4[C@@]5(C)CC[C@H](OC(C)=O)C(C)(C)[C@@H]5CC[C@]43C)[C@@H]12`, in data set [1], half-maximal inhibition (IC50) required 65.5 µM. Moreover, the selectivity ratio in data set [2] was greater than 6.11. The CC50 at 72 h in data set [3] and in data set [4] was greater than 400 µM each time.
